In data set [1] the test system is Mus musculus. Kind of data set: Reduction of food intake in orally dosed C57BL/6N DIO mouse after 6 hrs at 30 mg/kg relative to control. It counts as functional. Conditions: route oral. In short, it runs like this: (§1)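 Male C57Bl/6NCrl:BR mice made obese on a 45%-fat diet, individually housed, 12 h light/dark, 22 °C; acclimated to oral 20% hydroxypropyl-β-cyclodextrin vehicle for 2-3 days. Single oral 30 mg/kg dose in 20% HPβCD; food intake weighed to 0.01 g at 2, 6 and 24 h, expressed as % of vehicle ± SEM.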

The nature of data set [2]: (§2) AUC (0-6h) in rat at 10 mg/kg, po. It counts as ADME, organism-based, Plasma. Set-up: time < 6 hr, dose 10 mg/kg, route oral. Conditions: plasma.
Data set [3] relates to Mus musculus. Kind of data set: Reduction of food intake in orally dosed C57BL/6N DIO mouse after 24 hrs at 30 mg/kg relative to control. It counts as functional. Conditions: for Food intake (% of vehicle control): route oral. In short, it runs like this:
as §1

Data set [4] relates to Mus musculus. Kind of data set: Reduction of food intake in orally dosed C57BL/6N DIO mouse after 2 hrs at 30 mg/kg relative to control. The format is functional. On the set-up: Activity: scale not given: the % may be the effect or the level left. Conditions: route oral. The method, boiled down: as §1
Data set [5] concerns the target Melanin-concentrating hormone receptor 1 (Mus musculus) (UniProt Q8JZL2). The data set can be described thus: Receptor occupancy ex vivo by displacement of [125I]S36057 binding from MCHR1 in C57BL/6N mouse brain after 6 hrs at 30 mg/kg, po. The format is functional, organism-based. Set-up: dose 30 mg/kg. In short, it runs like this:
(§3)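 Male C57Bl/6NCrl:BR mice given vehicle (HPβCD) or compound orally; killed by CO2 at 6 or 24 h post-dose (chronic studies: 24 h after last daily dose, n = 3/group). 16 µm frozen caudate putamen sections incubated 30 min at room temperature with 700 pM [125I]-S36057 in MCH-R1 binding buffer; 1 µM MCH defines nonspecific binding. Phosphorimager quantitation; % inhibition versus vehicle.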
For orientation: Loss of bound radioactivity is the signal in a displacement assay; it reports binding, not function.

For data set [6] the target is unchanged. Kind of data set: Receptor occupancy ex vivo by displacement of [125I]S36057 binding from MCHR1 in C57BL/6N mouse brain after 24 hrs at 30 mg/kg, po. Set-up: dose 30 mg/kg. The format is functional, organism-based. The method, boiled down:
as §3

For a further data set, the system named is Rattus norvegicus. Described as §2. The format is ADME, organism-based, Plasma. Set-up: time < 6 hr, dose 10 mg/kg, route oral. The conditions noted are these: in vivo, 6 h.
For data set [7], the target named is T1, Melanin-concentrating hormone receptor 1 (Homo sapiens, UniProt Q99705). The data set can be described thus: Displacement of [125I]MCH from human MCHR1 expressed in CHO cell. The format is cell-based.
Data set [8] can be described thus: Ratio of drug level in brain against plasma in rat after 6 hrs at 10 mg/kg, po. It counts as ADME, organism-based. On the set-up: dose 10 mg/kg, route oral.
Data set [9] has as its target T1, Melanin-concentrating hormone receptor 1. Kind of data set: Inhibition of MCH-mediated calcium influx in CHO cells expressing human MCHR1 by FLIPR assay. The format is functional, cell-based. The method, boiled down:
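After two washes, treated with vehicle (buffer, 2% DMSO) or compound, then stimulated with 30 nM MCH; intracellular Ca²⁺ change read by FLIPR.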

The nature of data set [10]: AUC (0-24h) in rat at 10 mg/kg, po. Conditions: plasma. On the set-up: time < 24 hr, dose 10 mg/kg, route oral. It counts as ADME, organism-based, Plasma.

These results are taken from ChEMBL document CHEMBL1146084, “Discovery of orally efficacious melanin-concentrating hormone receptor-1 antagonists as antiobesity agents. Synthesis, SAR, and biological evaluation of bicyclo[3.1.0]hexyl ureas” (J Med Chem, 2006).

By AUC(0-t) is commonly meant the area under the concentration-time curve up to a stated or last time point. Broadly, the AUC is the area under the concentration-time curve, a measure of exposure. As a reminder, the Ki is the dissociation constant of the complex between target and ligand, obtained from inhibition or displacement. The term Kp denotes tissue or fluid exposure divided by exposure in the circulation.

Active and inactive are the calls of the source. No cut-off for these calls is given here.

Chain of Melanin-concentrating hormone receptor 1 (Mus musculus) (Q8JZL2 whole entry): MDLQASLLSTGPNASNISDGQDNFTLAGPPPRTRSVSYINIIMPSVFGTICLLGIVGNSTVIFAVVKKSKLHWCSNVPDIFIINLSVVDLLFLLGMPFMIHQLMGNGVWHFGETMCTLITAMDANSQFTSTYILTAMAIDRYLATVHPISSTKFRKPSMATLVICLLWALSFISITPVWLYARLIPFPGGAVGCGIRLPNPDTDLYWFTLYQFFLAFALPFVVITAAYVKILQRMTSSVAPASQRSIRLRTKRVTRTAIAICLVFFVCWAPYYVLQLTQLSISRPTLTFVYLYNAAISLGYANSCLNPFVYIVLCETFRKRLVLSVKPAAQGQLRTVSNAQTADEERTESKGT
T1 sequence (Q99705 whole entry): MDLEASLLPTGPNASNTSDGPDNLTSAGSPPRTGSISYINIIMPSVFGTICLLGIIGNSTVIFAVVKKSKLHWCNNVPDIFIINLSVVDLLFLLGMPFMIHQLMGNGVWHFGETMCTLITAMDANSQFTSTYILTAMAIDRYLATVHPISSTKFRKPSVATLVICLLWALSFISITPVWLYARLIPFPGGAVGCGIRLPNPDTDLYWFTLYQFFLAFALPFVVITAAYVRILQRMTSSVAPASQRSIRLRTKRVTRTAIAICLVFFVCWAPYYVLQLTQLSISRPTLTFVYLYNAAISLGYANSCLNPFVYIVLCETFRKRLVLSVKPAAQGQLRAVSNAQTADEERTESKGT

In the case of `CN1CCN(CCCN(C(=O)Nc2ccc(F)c(Cl)c2)[C@@H]2CC[C@]3(c4ccc(OC(F)(F)F)cc4)C[C@H]23)CC1` (relative stereo), the “Food intake (% of vehicle control)” value in the data set with Mus musculus [1] was 80.5%; in the data set with Mus musculus [3] it was 85.9%. In data set [2], this molecule showed an exposure AUC(0-t) at 6 h of 578 ng·h/mL. Besides, the Activity in the data set on Mus musculus [4] was determined as 86.2%; in [5] it was 96%; in data set [6], 15%.

For the molecule `N#Cc1cccc([C@]23CC[C@@H](N(CCN4CC[C@@H](O)C4)C(=O)Nc4ccc(F)c(Cl)c4)[C@H]2C3)c1` (stereo in doubt; (-)-23d), in the data set with Rattus norvegicus, the AUC worked out at 2404 ng·h/mL.

`N#Cc1cccc([C@]23CC[C@@H](N(CCN4CC[C@@H](O)C4)C(=O)Nc4ccc(F)c(Cl)c4)[C@H]2C3)c1` (stereo in doubt; (+)-23c) displayed an AUC with Rattus norvegicus of 585 ng·h/mL. This molecule returned a Ki in data set [7] of 13 nM.

As to `N#Cc1cccc([C@]23CC[C@@H](N(CCN4CC[C@H](O)C4)C(=O)Nc4ccc(F)c(C(F)(F)F)c4)C[C@H]2C3)c1`, the Kp at 6 h in [8] is 1.1. For the same molecule, the Kb in [9] is 11 nM. Also, the outcome in the data set with Mus musculus [3] was Active. The same molecule displayed an Activity in [5] of 73%. In addition, in data set [7], the affinity corresponds to a Ki of 15.1 nM. This molecule also yielded an AUC(0-t) at 24 h in [10] of 16.4 µM·h.

Regarding `N#Cc1cccc([C@]23CC[C@@H](N(CCN4CC[C@@H](O)C4)C(=O)Nc4ccc(F)c(Cl)c4)C[C@H]2C3)c1`, in [8], the Kp at 6 h came to 0.7. For the same molecule, in the data set with Mus musculus [3], the outcome was inactive. In addition, in data set [5], the Activity is 58%. In addition, the AUC(0-t) at 24 h in [10] worked out at 14 µM·h.

As for `N#Cc1cccc([C@]23CC[C@@H](N(CCN4CC[C@@H](O)C4)C(=O)Nc4ccc(F)c(C(F)(F)F)c4)[C@H]2C3)c1`, the “Food intake (% of vehicle control)” value in the data set with Mus musculus [1] came to 68.2%; with Mus musculus [3], 80.8%. This molecule also displayed an AUC(0-t) at 6 h in data set [2] of 2190 ng·h/mL. Also, the “Food intake (% of vehicle)” value with Mus musculus [4] worked out at 65.7%. In [5], the Activity turned out to be 81%.

Turning to `N#Cc1cccc([C@]23CC[C@@H](N(CCCCN4CCOCC4)C(=O)Nc4ccc(F)c(C(F)(F)F)c4)[C@H]2C3)c1` (relative stereo), the “Food intake (% of vehicle control)” value with Mus musculus [1] was determined as 83.4%; in the data set on Mus musculus [3], 94.1%. In data set [2], this molecule had an AUC(0-t) at 6 h of 450 ng·h/mL. The “Food intake (% of vehicle)” value with Mus musculus [4] was 88%. Further, in [5], the Activity worked out at 64%. The molecule further came in with a Ki in [7] of 2.5 nM.
